In assay [1] the target is T1, 5-hydroxytryptamine receptor 1A (Homo sapiens, UniProt P08908).
T1 sequence (P08908 whole entry): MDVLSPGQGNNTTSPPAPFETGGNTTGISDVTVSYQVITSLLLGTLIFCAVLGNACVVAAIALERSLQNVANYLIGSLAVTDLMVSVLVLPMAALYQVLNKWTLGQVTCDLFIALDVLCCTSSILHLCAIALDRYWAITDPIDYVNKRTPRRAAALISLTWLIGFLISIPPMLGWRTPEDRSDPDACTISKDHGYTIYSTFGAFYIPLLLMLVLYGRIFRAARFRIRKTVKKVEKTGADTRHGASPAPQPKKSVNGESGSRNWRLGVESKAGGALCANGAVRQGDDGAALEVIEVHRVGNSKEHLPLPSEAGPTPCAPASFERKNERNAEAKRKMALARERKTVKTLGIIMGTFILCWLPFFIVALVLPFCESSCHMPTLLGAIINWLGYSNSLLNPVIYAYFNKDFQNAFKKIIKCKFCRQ
In words: Antagonist activity at human 5HT1A receptor expressed in HEK293 cells assessed as inhibition of serotonin-induced cAMP concentration at 10^-6 M by adenylate cyclase activity based HTRF assay relative to control. In outline: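 Human 5-HT1A in HEK-293 cells and human 5-HT7 in CHO cells, per the text. Compounds were tested at a single 10^-6 M concentration, in duplicate. Read-out was % inhibition of the control agonist cAMP response, measured by HTRF against the maximal effect of 300 nM serotonin. Reference antagonists were methiothepin (5-HT7) and WAY-100635 (5-HT1A).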
For orientation: Time-resolved FRET reads energy transfer from a long-lived donor to a nearby acceptor.

Assay [2] deals with 5-hydroxytryptamine receptor 7 (Homo sapiens, UniProt P34969). In words: Antagonist activity at human 5HT7 receptor expressed in HEK293 cells assessed as inhibition of serotonin-induced cAMP concentration at 10^-6 M by adenylate cyclase activity based HTRF assay relative to control.

The structures appear in SMILES notation.

Chain of 5-hydroxytryptamine receptor 7 (P34969 whole entry): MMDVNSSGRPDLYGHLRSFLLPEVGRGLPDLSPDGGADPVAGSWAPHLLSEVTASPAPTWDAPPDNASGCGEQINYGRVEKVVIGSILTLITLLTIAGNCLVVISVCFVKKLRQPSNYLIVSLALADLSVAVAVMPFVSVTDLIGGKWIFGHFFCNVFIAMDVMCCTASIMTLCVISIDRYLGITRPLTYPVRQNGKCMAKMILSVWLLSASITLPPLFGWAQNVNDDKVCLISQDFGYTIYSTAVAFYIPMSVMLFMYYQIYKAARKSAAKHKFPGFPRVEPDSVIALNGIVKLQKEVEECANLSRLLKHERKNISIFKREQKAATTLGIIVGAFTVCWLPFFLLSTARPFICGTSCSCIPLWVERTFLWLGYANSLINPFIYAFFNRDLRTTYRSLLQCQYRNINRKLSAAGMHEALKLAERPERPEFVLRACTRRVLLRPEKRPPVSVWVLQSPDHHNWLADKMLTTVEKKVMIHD

Take `CSc1ccccc1N1CCN(CCCCCC(=O)N2Cc3ccccc3C[C@H]2C(N)=O)CC1`: in assay [1], the Inhibition came out at 98%.
`NC(=O)[C@@H]1Cc2ccccc2CN1C(=O)CCCCN1CCN(c2ccccc2-c2ccccc2)CC1`: in assay [2], the Inhibition amounted to 94%.
For the compound `CC(C)c1ccccc1N1CCN(CCCCCCC(=O)N2CCC[C@H]2C(=O)N2CCCCC2)CC1`, in assay [1], the Inhibition came out at 100%.
With `O=C([C@@H]1CCCN1C(=O)CCCCN1CCN(c2ccccc2-c2ccccc2)CC1)N1CCCCC1`, the Inhibition in assay [2] came out at 91%.

As a reminder, the Inhibition is the share of the control response that was lost under treatment.

(Values after BindingDB's records for doi:10.1016/j.ejmech.2014.12.041 (Jagiellonian University Medical College, 2015).)
